From ChEMBL document CHEMBL1150578, “Potent antiviral potamogetonyde and potamogetonol, new furanoid labdane diterpenes from Potamogeton malaianus” (J Nat Prod, 2001)
Converted amounts (≈) assume the structure as drawn.

Legend:
Human alphaherpesvirus 1 = test: Antiviral activity against HSV1 infected in african green monkey Vero cells after 72 hrs by SRB assay; format: functional, organism-based; details: Human alphaherpesvirus 1, Vero
Method in brief: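 HSV-1 (30 PFU) added to wells with test samples (final 20–50 µg/mL), then Vero cells plated at 1 × 10^5 cells/mL. Vero cells grown in MEM with 10% heat-inactivated FBS and antibiotics. Incubated 72 h at 37 °C, 5% CO2. Cells then fixed and stained, and OD read at 510 nm. Acyclovir was the reference.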

[1] = Cytotoxicity against human BC cells by SRB assay; format: functional, cell-based
Vero = test: Cytotoxicity against african green monkey Vero cells by SRB assay; format: cell-based; details: Chlorocebus sabaeus
[2] = tested on: Mycobacterium tuberculosis; test: Antimycobacterial activity against Mycobacterium tuberculosis H37Ra by microplate alamar blue assay; format: functional
[3] = Cytotoxicity against Aedes albopictus C6/36 cells after 24 hrs by MTT assay; format: functional, cell-based; details: C6/36, 24 h
Method in brief: (§1)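 C6/36 cells in MEM with 10% FCS and 1.1 g/L Na2CO3, at 28 °C, antibiotic-free stock. Seeded 1.6 × 10^4 cells/well and left 48 h to attach. Exposed 24 h to 1:2 serial dilutions from 200 to 1.56 µg/mL (top dose in 1% DMSO) with penicillin/streptomycin. Then 24 h recovery in fresh medium. MTT 4 h, formazan dissolved in DMSO/glycine buffer pH 10.5, OD 570 nm. Four wells per point; IC50 by metabolic competence.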

[4] = Cytotoxicity against Spodoptera frugiperda Sf9 cells after 24 hrs by MTT assay; format: functional, cell-based; details: Sf9, 24 h
Method in brief: as §1, with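 “Seeded” for “C6/36 cells in MEM with 10% FCS and 1.1 g/L Na2CO3, at 28 °C, antibiotic-free stock. Seeded”, “4” for “1.6”, “10^3” for “10^4”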

KB = test: Cytotoxicity against human KB cells by SRB assay; format: functional, cell-based

SMILES	IC50 (Human alphaherpesvirus 1) [µg/mL]	IC50 [1] [µg/mL]	IC50 (Vero) [µg/mL]	MIC [2] [µg/mL]	IC50 [3] [µg/mL]	IC50 [4] [µg/mL]	IC50 (KB) [µg/mL]
Nc1nc2c(ncn2COCCO)c(=O)[nH]1 [ACYCLOVIR]	2 (≈ 8.88 µM)						
C=C1CC[C@@H]2[C@@]3(C)CCC[C@@]2(C(=O)OC3)[C@@H]1CCc1ccoc1 [POTAMOGETONIN]	> 20	> 20	> 50	100 (≈ 318 µM)	22 (≈ 70 µM)	15 (≈ 47.7 µM)	> 20
Cc1c2ccncc2c(C)c2c1[nH]c1ccccc12 [ELLIPTECINE]		0.1 (≈ 0.406 µM)	0.4 (≈ 1.62 µM)				0.1 (≈ 0.406 µM)
C=C1CC[C@@H]2[C@](C)(COC(C)=O)CCC[C@@]2(CO)[C@@H]1CCc1ccoc1 [POTAMOGETONOL]	3 (≈ 8.32 µM)	> 20	28 (≈ 77.7 µM)	50 (≈ 139 µM)	43 (≈ 119 µM)	23 (≈ 63.8 µM)	> 20
C=C1CC[C@@H]2[C@](C)(COC(C)=O)CCC[C@@]2(C=O)[C@@H]1CCc1ccoc1 [POTAMOGETONYDE]	8 (≈ 22.3 µM)	> 20	31 (≈ 86.5 µM)	100 (≈ 279 µM)	30 (≈ 83.7 µM)	11 (≈ 30.7 µM)	> 20
C=C1CC[C@@H]2[C@@]3(C)CCC[C@@]2(C(=O)OC3)[C@@H]1CC(=O)c1ccoc1	> 20	> 20	> 50	100 (≈ 304 µM)	72 (≈ 219 µM)	26 (≈ 79.2 µM)	> 20
CO[C@@]12[C@H](COC(N)=O)C3=C(C(=O)C(C)=C(N)C3=O)N1C[C@@H]1N[C@@H]12 [MITOMYCIN]					3 (≈ 8.97 µM)	3 (≈ 8.97 µM)	
NC[C@H]1O[C@H](O[C@H]2[C@H](O)[C@@H](O[C@H]3O[C@H](CO)[C@@H](O)[C@H](N)[C@H]3O)[C@H](N)C[C@@H]2N)[C@H](O)[C@@H](O)[C@@H]1O.O=S(=O)(O)O [KANAMYCIN SULFATE]				2			
NNC(=O)c1ccncc1 [ISONIAZID]				0.04 (≈ 0.292 µM)			
